The target of data set [1] is Platelet-derived growth factor receptor beta (Homo sapiens, UniProt P09619). Description: Inhibition of N-terminal GST-fused human PDGFRbeta cytoplasmic domain (557 to 1106 (end) residues) expressed in baculovirus expression system using FAM-labeled peptide and ATP as substrate preincubated for 10 mins followed by substrate addition measured after 1 hr by mobility shift assay.

Data set [2] can be described thus: Intrinsic clearance in human liver microsomes. It counts as ADME, Microsome. As to conditions: read-out: CLH.
Data set [3] has as its target Cyclin-dependent kinase 2 (Homo sapiens, UniProt P24941). Description: Inhibition of CDK2 (unknown origin) using FAM-labeled peptide and ATP as substrate preincubated for 10 mins followed by substrate addition measured after 1 hr by mobility shift assay.
A short description of data set [4]: Half life in human liver microsomes. It counts as ADME, Microsome. (Liver microsomes are vesicles of endoplasmic reticulum, rich in cytochrome P450 enzymes.)
Data set [5] can be described thus: Inhibition of N-terminal GST-tagged human recombinant PDGFRalpha D842I mutant expressed in baculovirus-infected Sf9 cells using FAM-labeled peptide and ATP as substrate preincubated for 10 mins followed by substrate addition measured after 1 hr by mobility shift assay.
Data set [6] concerns the target Tyrosine-protein kinase Lyn (Homo sapiens, UniProt P07948). As to the kind of experiment: Inhibition of LYN (unknown origin) using FAM-labeled peptide and ATP as substrate preincubated for 10 mins followed by substrate addition measured after 1 hr by mobility shift assay.
Data set [7] can be described thus: Toxicity in nu/nu mouse xenografted with human HT-29 cells assessed as effect on body weight at 100 mg/kg, po qd for 18 days. It counts as organism-based. To be noted: in vivo, 432 h. The gist of the method:
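Female nu/nu mice, 4–6 weeks old, implanted subcutaneously in the right flank with HT-29 cells (2×10⁶/mL). Once tumours reached 200 mm³, mice randomised to groups (n = 6) and dosed orally once daily at 100 mg/kg for 18 days. Body weight monitored during treatment. Results given as mean ± SD.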
A general note: Xenograft models place foreign cells or tissue in a host animal.

Data set [8] can be described thus: Inhibition of GST-tagged human recombinant VEGFR3 cytoplasmic domain (800 to 1297 residues) Q890H/V1128L/H1146R mutant expressed in baculovirus expression system using FAM-labeled peptide and ATP as substrate preincubated for 10 mins followed by substrate addition measured after 1 hr by mobility shift assay.
The next data set has as its system HT-29. Description: Antitumor activity against human HT-29 cells xenografted in nu/nu mouse assessed as tumour growth inhibition at 100 mg/kg, po qd for 18 days and measured twice per week by vernier caliper method. The class given is functional. To be noted: HT-29, po, 432 h, read-out: TGI.
Data set [9] has as its target Vascular endothelial growth factor receptor 2 (Homo sapiens, UniProt P35968). As to the kind of experiment: Inhibition of N-terminal GST fused human VEGFR2 cytoplasmic domain (790 to 1356 (end) residues) expressed in baculovirus expression system using FAM-labeled peptide and ATP as substrate preincubated for 10 mins followed by substrate addition measured after 1 hr by mobility shift assay.

In general, pIC50 refers to the IC50 on a negative log10 scale, so that one unit is a factor of ten. For orientation: half-life means the time in which the quantity being followed falls by half. The low end stands for rapid decline, the high end for slow decline.

pIC50: −log10 of the molar value.

Sequence of Platelet-derived growth factor receptor beta (P09619 whole entry, the tested form may be a part): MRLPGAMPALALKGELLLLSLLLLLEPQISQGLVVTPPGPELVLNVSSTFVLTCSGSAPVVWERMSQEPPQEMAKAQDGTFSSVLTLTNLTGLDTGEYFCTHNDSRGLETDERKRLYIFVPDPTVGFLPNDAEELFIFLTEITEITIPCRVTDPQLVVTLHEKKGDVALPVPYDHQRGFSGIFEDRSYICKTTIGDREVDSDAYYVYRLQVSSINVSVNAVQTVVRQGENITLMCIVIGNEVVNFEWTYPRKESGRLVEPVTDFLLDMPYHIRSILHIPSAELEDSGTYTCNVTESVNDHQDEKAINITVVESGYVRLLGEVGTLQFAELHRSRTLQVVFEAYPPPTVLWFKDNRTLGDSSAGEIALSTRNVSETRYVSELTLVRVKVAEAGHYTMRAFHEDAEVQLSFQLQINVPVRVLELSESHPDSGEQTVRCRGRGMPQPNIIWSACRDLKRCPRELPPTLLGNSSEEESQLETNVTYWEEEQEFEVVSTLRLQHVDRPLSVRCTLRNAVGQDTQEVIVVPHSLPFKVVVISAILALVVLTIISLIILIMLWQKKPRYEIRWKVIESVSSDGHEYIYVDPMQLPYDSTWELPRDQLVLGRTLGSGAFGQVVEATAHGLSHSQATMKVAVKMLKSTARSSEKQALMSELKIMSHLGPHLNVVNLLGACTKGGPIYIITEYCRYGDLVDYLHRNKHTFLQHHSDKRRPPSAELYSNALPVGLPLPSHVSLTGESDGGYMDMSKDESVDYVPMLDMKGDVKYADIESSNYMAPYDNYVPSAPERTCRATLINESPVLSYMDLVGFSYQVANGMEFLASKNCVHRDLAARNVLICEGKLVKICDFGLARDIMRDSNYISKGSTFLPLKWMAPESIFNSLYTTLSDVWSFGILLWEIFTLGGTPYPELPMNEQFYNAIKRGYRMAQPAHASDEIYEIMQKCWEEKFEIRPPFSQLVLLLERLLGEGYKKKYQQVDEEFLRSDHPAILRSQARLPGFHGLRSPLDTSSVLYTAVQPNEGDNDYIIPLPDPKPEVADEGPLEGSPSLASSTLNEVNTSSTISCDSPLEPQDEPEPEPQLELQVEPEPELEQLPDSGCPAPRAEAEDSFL
Sequence of Vascular endothelial growth factor receptor 2 (P35968 whole entry, the tested form may be a part): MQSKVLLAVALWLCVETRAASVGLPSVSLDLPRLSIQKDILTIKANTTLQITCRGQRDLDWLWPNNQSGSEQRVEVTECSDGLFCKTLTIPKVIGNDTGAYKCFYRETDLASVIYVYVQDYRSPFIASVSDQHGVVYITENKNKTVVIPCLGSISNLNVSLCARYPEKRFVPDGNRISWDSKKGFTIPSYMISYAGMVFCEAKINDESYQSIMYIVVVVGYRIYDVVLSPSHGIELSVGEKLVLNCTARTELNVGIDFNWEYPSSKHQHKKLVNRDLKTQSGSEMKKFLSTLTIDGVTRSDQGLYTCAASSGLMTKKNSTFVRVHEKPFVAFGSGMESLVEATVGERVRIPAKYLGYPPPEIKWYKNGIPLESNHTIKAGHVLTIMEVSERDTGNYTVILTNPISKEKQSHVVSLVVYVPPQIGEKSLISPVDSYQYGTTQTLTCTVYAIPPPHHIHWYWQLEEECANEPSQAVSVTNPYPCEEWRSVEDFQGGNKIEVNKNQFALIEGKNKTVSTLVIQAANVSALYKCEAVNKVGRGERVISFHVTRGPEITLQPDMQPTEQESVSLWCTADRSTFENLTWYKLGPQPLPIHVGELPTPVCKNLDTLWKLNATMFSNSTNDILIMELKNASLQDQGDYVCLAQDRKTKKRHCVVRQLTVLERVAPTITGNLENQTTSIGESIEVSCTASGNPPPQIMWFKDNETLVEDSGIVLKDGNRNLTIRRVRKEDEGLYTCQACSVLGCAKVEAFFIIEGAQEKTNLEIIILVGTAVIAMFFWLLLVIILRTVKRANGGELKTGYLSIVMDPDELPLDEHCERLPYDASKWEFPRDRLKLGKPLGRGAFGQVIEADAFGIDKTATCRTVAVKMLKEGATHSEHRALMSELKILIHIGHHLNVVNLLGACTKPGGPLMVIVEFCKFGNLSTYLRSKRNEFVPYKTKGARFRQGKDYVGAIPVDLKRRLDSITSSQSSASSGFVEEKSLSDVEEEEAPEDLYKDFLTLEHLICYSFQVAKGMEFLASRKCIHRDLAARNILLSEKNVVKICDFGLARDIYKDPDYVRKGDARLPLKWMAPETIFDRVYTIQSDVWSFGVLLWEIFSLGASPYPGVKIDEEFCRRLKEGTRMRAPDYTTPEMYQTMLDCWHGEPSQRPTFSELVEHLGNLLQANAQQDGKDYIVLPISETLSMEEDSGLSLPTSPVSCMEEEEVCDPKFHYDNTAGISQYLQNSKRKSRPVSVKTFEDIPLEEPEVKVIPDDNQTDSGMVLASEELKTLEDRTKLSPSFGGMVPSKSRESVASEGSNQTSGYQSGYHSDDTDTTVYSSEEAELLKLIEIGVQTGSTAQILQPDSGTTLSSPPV
Sequence of Tyrosine-protein kinase Lyn (P07948 whole entry): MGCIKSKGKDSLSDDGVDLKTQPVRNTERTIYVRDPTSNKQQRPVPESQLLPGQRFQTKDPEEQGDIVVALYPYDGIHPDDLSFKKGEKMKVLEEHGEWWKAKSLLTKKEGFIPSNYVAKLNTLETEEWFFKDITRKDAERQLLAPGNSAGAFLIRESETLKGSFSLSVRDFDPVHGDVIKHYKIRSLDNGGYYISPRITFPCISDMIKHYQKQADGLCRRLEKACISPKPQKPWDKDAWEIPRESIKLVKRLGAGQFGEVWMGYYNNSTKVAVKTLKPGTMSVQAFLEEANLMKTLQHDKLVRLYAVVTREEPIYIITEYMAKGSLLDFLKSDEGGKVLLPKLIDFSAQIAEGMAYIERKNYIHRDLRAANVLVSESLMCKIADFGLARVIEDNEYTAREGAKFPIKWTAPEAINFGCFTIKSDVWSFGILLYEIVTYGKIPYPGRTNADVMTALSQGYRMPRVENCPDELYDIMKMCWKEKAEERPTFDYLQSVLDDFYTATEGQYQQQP

`COC(=O)c1ccc2c(c1)NC(=O)/C2=C(\Nc1ccc(-n2cccc2CN2CCN(C)CC2)c(C)c1)c1ccccc1`: the pIC50 in data set [1] is 6.69.

With `COC(=O)c1ccc2c(c1)NC(=O)/C2=C(\Nc1ccc(-n2c(C)ccc2CN(C)C)cc1)c1ccccc1`, the pIC50 in [1] was 7.34.

Turning to `COC(=O)c1ccc2c(c1)NC(=O)/C2=C(\Nc1ccc(-n2c(C)ccc2CN2CCOCC2)cc1)c1ccccc1`, the pIC50 in [1] is 7.43.

Turning to `COC(=O)c1ccc2c(c1)NC(=O)/C2=C(\Nc1ccc(-n2cccc2CN2CCN(C)CC2)cc1)c1ccccc1`, in [1], the pIC50 was 7.26.

Turning to `COC(=O)c1ccc2c(c1)NC(=O)/C2=C(\Nc1ccc(-n2cccc2CN(C)C)c(C)c1)c1ccccc1`, the pIC50 in data set [1] was 7.51.

Regarding `COC(=O)c1ccc2c(c1)NC(=O)/C2=C(\Nc1ccc(N(C)C(=O)CN2CCN(C)CC2)cc1)c1ccccc1` [NINTEDANIB], the CLint scaled in data set [2] was found to be 63.5 mL/min/kg. The pIC50 was under 6.00 in data set [3], 8.72 in data set [5], 7.26 in data set [6] and 8.52 in data set [8]. This molecule displayed a half-life in data set [4] of 27.4 min. Besides, in data set [7], the Activity result was “Non-Toxic”. Moreover, in the data set with HT-29, the inhibition in vivo at 100 mg/kg is 44.3%.

For `CCN(CC)Cc1ccc(C)n1-c1ccc(N/C(=C2\C(=O)Nc3cc(C(=O)OC)ccc32)c2ccccc2)cc1`, the pIC50 in data set [1] is 7.62.

For the molecule `COC(=O)c1ccc2c(c1)NC(=O)/C2=C(\Nc1ccc(-n2cccc2CN(C)C)cc1)c1ccccc1`, the negative logarithm of the IC50 (pIC50) in [1] is 7.96.

Consider `COC(=O)c1ccc2c(c1)NC(=O)/C2=C(\Nc1ccc(-n2c(C)ccc2CN(C)C)nc1)c1ccccc1`, for which, in data set [1], the pIC50 was 7.49.

As for `COC(=O)c1ccc2c(c1)NC(=O)/C2=C(\Nc1ccc(-n2c(C)ccc2CN2CCN(C)CC2)nc1)c1ccccc1`, in data set [1], the negative logarithm of the IC50 (pIC50) was 6.91.

Turning to `COC(=O)c1ccc2c(c1)NC(=O)/C2=C(\Nc1ccc(-n2cccc2CN(C)C)nc1)c1ccccc1`, in data set [1], the pIC50 is 7.59.

For `COC(=O)c1ccc2c(c1)NC(=O)/C2=C(\Nc1cnc(-n2cccc2CN2CCN(C)CC2)c(C)c1)c1ccccc1`, the negative logarithm of the IC50 (pIC50) in [9] was under 6.00; in data set [1], under 6.52.

Regarding `COC(=O)c1ccc2c(c1)NC(=O)/C2=C(\Nc1cnc(-n2cccc2CN(C)C)c(C)c1)c1ccccc1`, the pIC50 is under 6.00 in [9] and 7.15 in [1].

With `COC(=O)c1ccc2c(c1)NC(=O)/C2=C(\Nc1ccc(-n2cccc2CN2CCN(C)CC2)nc1)c1ccccc1`, the pIC50 in [1] was 6.94.

These data come from ChEMBL document CHEMBL4622841, “Structural modifications of indolinones bearing a pyrrole moiety and discovery of a multi-kinase inhibitor with potent antitumor activity” (Bioorg Med Chem, 2020).
